ED50, AFI and Activity data for 13 compounds are collected here from ChEMBL document CHEMBL3045496, “Antifeedant activity of ethanolic extract from Flourensia oolepis and isolation of pinocembrin as its active principle compound” (2009).

The source made the active and inactive calls. No cut-off for these calls is given here.

Assay [1] has as its system Spodoptera litura. Briefly: Antifeedant activity against third-instar Spodoptera litura assessed per cm2 leaf disk. The format is functional.
Assay [2] deals with Epilachna. In words: Antifeedant activity against third-instar Epilachna paenulata measured assessed per cm2 leaf disk. It is filed as functional.
Assay [3] relates to Epilachna. Briefly: Antifeedant activity against third-instar Epilachna paenulata measured assessed per cm2 leaf disk after 24 hr by leaf disk choice test. The format is functional. The essentials: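 Two Cucurbita maxima seedling cotyledons in a Petri dish under a glass disk with two 1 cm2 holes: one solvent-treated, one solvent-control. A single larva is placed equidistant between them and feeds for 24 h. Area eaten is estimated visually by quarters, always by the same operator. AI% = [1−(T/C)]×100; means of 10 replicates.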

In assay [4] the test system is Xanthogaleruca luteola. Briefly: Antifeedant activity against adult Xanthogaleruca luteola assessed per cm2 leaf disk after 24 hr by leaf-disk choice test.
Assay [5] relates to Epilachna. In words: Antifeedant activity against third-instar Epilachna paenulata measured at 5 ug/cm2 leaf disk after 24 hr by leaf-disk choice test relative to control. The format is functional.
Assay [6] has as its system Xanthogaleruca luteola. Briefly: Antifeedant activity against adult Xanthogaleruca luteola measured at 100 ug/cm2 leaf disk after 24 hr by leaf-disk choice test relative to control.
Assay [7] relates to Spodoptera frugiperda. In words: Antifeedant activity against third-instar Spodoptera frugiperda (fall armyworm) measured at 100 ug/cm2 leaf disk after 3 to 4 hr by leaf-disk choice test relative to control. It is filed as functional. The method in brief: (§1)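 Two-choice leaf-disk assay with third-instar larvae collected in the field and kept on pumpkin for 2–3 days beforehand. Treated and solvent-control 1 cm2 disks of C. maxima cotyledon are offered together, and the area of each consumed (0–100%) is scored visually by quarters by the same operator. AI% = [1−(T/C)]×100; means of 10 replicates.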

Assay [8] deals with Spodoptera frugiperda. Briefly: Antifeedant activity against third-instar Spodoptera frugiperda (fall armyworm) measured at 50 ug/cm2 leaf disk after 3 to 4 hr by leaf-disk choice test relative to control. It is filed as functional. The essentials:
as §1

The subject of assay [9] is Epilachna. Briefly: Antifeedant activity against third-instar Epilachna paenulata measured at 100 ug/cm2 leaf disk after 24 hr by leaf-disk choice test relative to control. It is filed as functional.
In assay [10] the test system is Epilachna. In words: Antifeedant activity against third-instar Epilachna paenulata measured at 50 ug/cm2 leaf disk after 24 hr by leaf-disk choice test relative to control. The format is functional.
Assay [11] has as its system Xanthogaleruca luteola. In words: Antifeedant activity against adult Xanthogaleruca luteola measured at 1 ug/cm2 leaf disk after 24 hr by leaf-disk choice test relative to control.
Assay [12] deals with Xanthogaleruca luteola. Briefly: Antifeedant activity against adult Xanthogaleruca luteola measured at 5 ug/cm2 leaf disk after 24 hr by leaf-disk choice test relative to control.
The subject of assay [13] is Epilachna. Briefly: Antifeedant activity against third-instar Epilachna paenulata measured at 1 ug/cm2 leaf disk after 24 hr by leaf disk choice test relative to control. The format is functional.
In assay [14] the test system is Spodoptera frugiperda. In words: Antifeedant activity against third-instar Spodoptera frugiperda (fall armyworm) assessed per cm2 leaf disk after 3 to 4 hr by leaf-disk choice test. It is filed as functional.
The subject of assay [15] is Xanthogaleruca luteola. In words: Antifeedant activity against adult Xanthogaleruca luteola measured at 10 ug/cm2 leaf disk after 24 hr by leaf-disk choice test relative to control.
Assay [16] deals with Spodoptera frugiperda. Briefly: Antifeedant activity against third-instar Spodoptera frugiperda (fall armyworm) measured at 5 ug/cm2 leaf disk after 3 to 4 hr by leaf-disk choice test relative to control. It is filed as functional. The method in brief:
as §1

Assay [17] has as its system Epilachna. Briefly: Antifeedant activity against third-instar Epilachna paenulata measured at 10 ug/cm2 leaf disk after 24 hr by leaf-disk choice test relative to control. The format is functional.
Assay [18] concerns Spodoptera frugiperda. Briefly: Antifeedant activity against third-instar Spodoptera frugiperda (fall armyworm) measured at 10 ug/cm2 leaf disk after 3 to 4 hr by leaf-disk choice test relative to control. It is filed as functional. The essentials:
as §1

For assay [19], the system named is Xanthogaleruca luteola. Briefly: Antifeedant activity against adult Xanthogaleruca luteola measured at 50 ug/cm2 leaf disk after 24 hr by leaf-disk choice test relative to control.

In turn, `COc1c(OC)c(O)c2c(=O)c(OC)c(-c3ccccc3)oc2c1OC` registered an ED50 in assay [1] of 7.16 µg.

With `COc1ccc(-c2oc3c(OC)c(OC)c(OC)c(O)c3c(=O)c2OC)cc1` [5-HYDROXYAURANETIN], the ED50 in [1] came out at 42.8 µg.

In the case of `C[C@@H]1CC[C@H]2[C@@H](C)C(=O)O[C@@H]3O[C@@]4(C)CC[C@@H]1[C@]32OO4` [ARTEMISININ], in assay [2], the ED50 was 14.7 µg.

For `C/C=C(\C)C(=O)O[C@H]1C[C@@H](OC(C)=O)[C@@]2(C(=O)OC)CO[C@H]3[C@@H](O)[C@@](C)([C@]45O[C@@]4(C)[C@@H]4C[C@H]5O[C@@H]5OC=C[C@@]54O)[C@H]4[C@]1(CO[C@]4(O)C(=O)OC)[C@@H]32` [AZADIRACHTIN A], the ED50 in assay [3] is 0.59 µg.

On to `Oc1cc(O)c2c(c1)OC(c1ccc(O)c(O)c1)C(O)C2` (configuration not stated) [CATECHIN], for which the ED50 in assay [4] was 50.22 µg; in assay [3], 47.6 µg.

As for `O=c1cc(-c2ccccc2)oc2cc(O)cc(O)c12` [CHRYSIN], the ED50 in [1] is 635 µg.

For the compound `O=c1cc(-c2ccccc2)oc2ccccc12` [FLAVONE], in assay [1], the ED50 turned out to be 24.6 µg.

As to `CC(=O)O[C@@H]1C[C@H](O)[C@@]23COC(O)[C@]1(C)[C@@H]2C[C@@H](O)[C@]1(C)[C@@H]3[C@H](O)C(=O)[C@@]2(C)[C@H](c3ccoc3)C[C@H]3O[C@@]312` (some centres not stated) [MELIARTENIN], the ED50 in [2] turned out to be 0.8 µg.

Compound `O=C1C[C@@H](c2ccc(O)cc2)Oc2cc(O)cc(O)c21` [NARINGENIN] gave an ED50 in assay [3] of 160.15 µg.

On to `O=C1C[C@@H](c2ccccc2)Oc2cc(O)cc(O)c21` [PINOCEMBRIN], for which the values for the ED50 in assay [4], in [3] and in assay [14] were 6.13 µg, 7.98 µg and 8.86 µg, respectively. In addition, the AFI in assay [5] came out at 21%; in assay [6], 98%; in assay [7] it was 92%; in [8] it was 91%; in [9], 99.1%; in [10] it was 90%. Besides, the AFI is reported as 0% in assay [11]; 62% in [12]; 12% in assay [13]; 62% in assay [15]; 21% in assay [16]; 62% in assay [17]. The figures for the AFI in assay [18] and in [19] were 70% and 94%, respectively.

`O=c1c(O)c(-c2ccc(O)c(O)c2)oc2cc(O)cc(O)c12` [QUERCETIN]: in [1], the outcome was inactive. Also, the ED50 stood at 178.52 µg in [4] and 9.26 µg in [3].

Take `C=C(C)[C@H]1Cc2c(ccc3c2O[C@@H]2COc4cc(OC)c(OC)cc4[C@@H]2C3=O)O1` [ROTENONE]: the ED50 in [1] stood at 59.1 µg.

In turn, `CC(=O)O[C@@H]1C[C@H](O)[C@@]23CO[C@@H](O)[C@]1(C)[C@@H]2C[C@@H](O)[C@]1(C)[C@@H]3C(=O)[C@H](OC(C)=O)[C@@]2(C)[C@H](c3ccoc3)C[C@H]3O[C@]321` [TOOSENDANIN] registered an ED50 in assay [2] of 3.69 µg.
